Bioassay records deposited in PubChem by several laboratories.
CYP2C19 inh = blocks human cytochrome P450 2C19. P33261. CYP2C19 Supersomes, luciferin-H EGE luminescence, 30 min. AID 778. 21% of 96,000 active. inhibition, % at 5 µM;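 active means CYP2C19 inhibition above a set limit at 5 µM in the primary screen, cut at about 50% in these data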;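 further: plate controls were negative control wells for no effect and 2.5 mM tranylcypromine positive control for full effect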
Cav32 inh = human Cav3.2 channel inhibition, primary screen | O95180 | Cav3.2-expressing cells, Fluo-4 calcium fluorescence FDSS; active compounds read low | B-score at 10 µM | 4% of 100,000 active | AID 449739;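 active means single-dose well whose peak fluorescence ratio is a statistical outlier from its plate by either plate-standardised score or position-corrected B-score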
CYP2C9 activ = increases human cytochrome P450 2C9 activity | recombinant CYP2C9, luciferin-H conversion, luminescence; active compounds read high; factor 1 = untreated enzyme, 0 = blocked | AID 1024 | 1.4% of 96,000 active | activation factor at 5 µM;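 active means activation factor of 2 or more for CYP2C9 at a 5 µM dose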;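 further: 0 = sulfaphenazole-blocked wells and 1 = vehicle-only wells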
Target sequence (P11712 whole entry, looked up): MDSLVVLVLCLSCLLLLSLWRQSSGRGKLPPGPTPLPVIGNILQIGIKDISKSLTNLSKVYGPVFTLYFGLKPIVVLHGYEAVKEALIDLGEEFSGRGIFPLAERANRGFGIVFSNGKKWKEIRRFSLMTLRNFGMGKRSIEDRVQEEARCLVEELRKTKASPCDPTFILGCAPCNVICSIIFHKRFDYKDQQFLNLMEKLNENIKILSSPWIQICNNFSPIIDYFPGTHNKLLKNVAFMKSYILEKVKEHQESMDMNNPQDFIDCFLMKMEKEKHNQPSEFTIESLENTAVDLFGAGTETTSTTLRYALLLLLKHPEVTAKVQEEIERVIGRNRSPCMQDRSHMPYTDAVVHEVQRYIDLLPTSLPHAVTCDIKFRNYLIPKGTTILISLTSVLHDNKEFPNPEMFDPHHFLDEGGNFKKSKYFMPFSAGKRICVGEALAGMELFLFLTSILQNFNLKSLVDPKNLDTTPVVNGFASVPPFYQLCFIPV
CYP2C19 activ = activators of human cytochrome P450 2C19 | P33261 | recombinant CYP2C19, luciferin-H EGE luminescence; active compounds read high; 0 = fully inhibited enzyme, 1 = untreated enzyme | activation factor at 5 µM | 96,000 tested, under 10 active;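 active means activation factor of at least 2 at 5 µM in the primary screen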;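 further: 0 = wells with 2.5 mM tranylcypromine and 1 = vehicle-only wells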
CYP2C9 inhib = blocks human cytochrome P450 2C9; inhibition, % at 5 µM; 20% of 96,000 active; CYP2C9 Supersomes, luciferin-H conversion, luminescence; P11712;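 active means blocking of liver enzyme CYP2C9 beyond about 50% at 5 µM, limit read from the data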
HIV Rev-RRE inh = inhibitors of HIV-1 Rev-RRE RNA interaction | P05866 | Rev peptide-RRE RNA binding, FRET | inhibition, % at 8 µM | 0.79% of 97,000 active;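 active means inhibition above the screen-wide mean plus 3 SD, cut at about 35% in these data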;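 further: 0% = median DMSO wells and 100% = median Neomycin B control wells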
Target sequence (P05866 whole entry, looked up): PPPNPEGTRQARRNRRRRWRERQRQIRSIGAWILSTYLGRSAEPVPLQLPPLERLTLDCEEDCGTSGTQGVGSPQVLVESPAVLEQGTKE
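Material: labelled RRE RNA duplex and labelled Rev peptide / Buffer or medium: HEPES pH 7.5 salt buffer with EDTA / Compound dosing: single point, 8 µM final nominal compound concentration / Benchmarks: DMSO low control, neomycin B high control / Timing: 5 min preincubation and 15 min binding, 25 °C / Technique: FRET fluorescence readout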
An asterisk follows results filed as active. Compounds with a hit are over-represented: about 27% of the library has one in this group of screens.

Results for N=C1C(c2nc3ccccc3[nH]2)=C(O)CN1c1ccccc1 ?
CYP2C19 inh: -16; Cav32 inh: -0.83; CYP2C9 activ: 1.1; CYP2C19 activ: 1.2; CYP2C9 inhib: -5; HIV Rev-RRE inh: 2

What do the screens show for `COc1ccc(NC(=O)c2cccnc2N2CCCC2)cc1`?
CYP2C19 inh: -5; Cav32 inh: -0.054; CYP2C9 activ: 0.1; CYP2C19 activ: 1.1; CYP2C9 inhib: 94*; HIV Rev-RRE inh: 11

What do the screens show for `CNc1nc2c(c(=O)[nH]c(=O)n2C)n1CCOC`?
CYP2C19 inh: 6; Cav32 inh: 0.043; CYP2C9 activ: 1; CYP2C19 activ: 0.9; CYP2C9 inhib: 4; HIV Rev-RRE inh: 7

Results for COc1ccc(C(=O)Nc2sc(C)c(-c3ccccc3)c2C#N)cc1OC ?
CYP2C19 inh: 35; Cav32 inh: 0.053; CYP2C9 activ: 1.8; CYP2C19 activ: 0.7; CYP2C9 inhib: -83; HIV Rev-RRE inh: 4

What do the screens show for `O=C(CCN1C(=O)C2C3C=CC(C3)C2C1=O)NC1CCCc2ccccc21` (stereo unspecified)?
CYP2C19 inh: 21; Cav32 inh: 0.019; CYP2C9 activ: 1.3; CYP2C19 activ: 0.8; CYP2C9 inhib: -32; HIV Rev-RRE inh: 6

Results for O=C(/C=C/c1ccc2c(c1)OCO2)c1ccc(F)cc1 ?
Cav32 inh: -0.27

What do the screens show for `O=C(c1c(F)cccc1F)N(Cc1ccccn1)C1CC1`?
CYP2C19 inh: 4; Cav32 inh: 0.86; CYP2C9 activ: 1.1; CYP2C19 activ: 1; CYP2C9 inhib: -7; HIV Rev-RRE inh: 10

What do the screens show for `COc1cccc(-c2nc(CS(=O)(=O)CC(=O)N3CCN(c4ccccn4)CC3)c(C)o2)c1`?
CYP2C19 inh: 21; Cav32 inh: -1.1; CYP2C9 activ: 0.5; CYP2C19 activ: 0.8; CYP2C9 inhib: 51*

Results for COc1ccc(NC(=O)CN2CCN(CC(=O)Nc3ccc4c(c3)OCO4)CC2)cc1 ?
CYP2C19 inh: 18; Cav32 inh: -0.97; CYP2C9 activ: 0.8; CYP2C19 activ: 0.8; CYP2C9 inhib: 18

Results for COc1cc(C=O)ccc1OCCOCCOc1c(C)cc(Cl)cc1Cl ?
Cav32 inh: -1.4; HIV Rev-RRE inh: 12

How did Cc1nc(N2CCN(C(=O)c3ccc(Cl)cc3)CC2)c(C#N)c2c1COC(C)(C)C2 do in these assays?
CYP2C19 inh: 83*; Cav32 inh: 0.025; CYP2C9 activ: 0.5; CYP2C19 activ: 0.2; CYP2C9 inhib: 50*; HIV Rev-RRE inh: 7

Results for O=C(NCc1ccccc1)N1CCn2c(nc3ccccc32)C1 ?
Cav32 inh: 1.1; HIV Rev-RRE inh: -3

Results for O=c1c(F)cn(C2CCCO2)c(=O)n1Cc1c(F)cccc1Cl (stereo unspecified) ?
CYP2C19 inh: 92*; Cav32 inh: 0.2; CYP2C9 activ: 0.8; CYP2C19 activ: 0.1; CYP2C9 inhib: 16; HIV Rev-RRE inh: 0

How did Cc1cc(N2CCN(C/C=C/c3ccccc3)CC2)n2ncnc2n1 do in these assays?
CYP2C19 inh: 21; Cav32 inh: 0.91; CYP2C9 activ: 0.5; CYP2C19 activ: 0.8; CYP2C9 inhib: 52*

Results for O=C(COC(=O)c1cccs1)c1ccccc1 ?
CYP2C19 inh: 89*; Cav32 inh: 0.28; CYP2C9 activ: 0.2; CYP2C19 activ: 0.1; CYP2C9 inhib: 78*; HIV Rev-RRE inh: -1

Results for COC(=O)[C@@H]1C[C@H]2CC[C@H](O)C[C@H]2N1Cc1ccccc1OC(=O)c1cccs1 ?
Cav32 inh: 0.49

How did CCOC(=O)c1sc(N)c(C#N)c1COC(=O)CNC(=O)c1ccccc1 do in these assays?
CYP2C19 inh: 42; CYP2C9 activ: 0.3; CYP2C19 activ: 0.6; CYP2C9 inhib: 73*; HIV Rev-RRE inh: 51*

How did CC(=O)NC(Cc1ccccc1F)C(=O)NC1CCN(C(=O)c2cnccn2)CC1 (stereo unspecified) do in these assays?
CYP2C19 inh: 0; Cav32 inh: 0.62; CYP2C9 activ: 1; CYP2C19 activ: 1; CYP2C9 inhib: -1; HIV Rev-RRE inh: 2

How did COc1ccccc1CNC(=O)COC(=O)c1cnccn1 do in these assays?
CYP2C19 inh: 67*; Cav32 inh: 0.038; CYP2C9 activ: 1; CYP2C19 activ: 0.3; CYP2C9 inhib: 4; HIV Rev-RRE inh: 5

Results for Cc1ccc(Nc2nc(N)nc(CN3CCN(Cc4ccc5c(c4)OCO5)CC3)n2)cc1Cl ?
CYP2C19 inh: 60*; Cav32 inh: -5.2*; CYP2C9 activ: 0.3; CYP2C19 activ: 0.4; CYP2C9 inhib: 74*; HIV Rev-RRE inh: 6

What do the screens show for `Cc1nc2sccn2c1P(c1c(C)nc2sccn12)c1c(C)nc2sccn12`?
CYP2C19 inh: 72*; Cav32 inh: 1.1; CYP2C9 activ: 0.4; CYP2C19 activ: 0.3; CYP2C9 inhib: 63*

How did Cn1c(=O)c2c(nc(Br)n2Cc2c(F)cccc2Cl)n(C)c1=O do in these assays?
CYP2C19 inh: 20; CYP2C9 activ: 1; CYP2C19 activ: 0.8; CYP2C9 inhib: 3

Results for CCOC(=O)CCN(Cc1sccc1C)S(=O)(=O)c1ccc(F)cc1 ?
CYP2C19 inh: 85*; Cav32 inh: -2.4; CYP2C9 activ: 0.3; CYP2C19 activ: 0.1; CYP2C9 inhib: 66*; HIV Rev-RRE inh: 16

What do the screens show for `O=C(NCC(c1cccnc1)N1CCN(c2ccccc2F)CC1)c1cccc(Cl)c1` (stereo unspecified)?
CYP2C19 inh: 91*; Cav32 inh: -3.3; CYP2C9 activ: 0.1; CYP2C19 activ: 0.1; CYP2C9 inhib: 95*; HIV Rev-RRE inh: 9

What do the screens show for `CCCN1Cc2cccc(C(=O)NCc3cccs3)c2C1=O`?
CYP2C19 inh: 73*; Cav32 inh: -0.81; CYP2C9 activ: 0.5; CYP2C19 activ: 0.3; CYP2C9 inhib: 52*; HIV Rev-RRE inh: 5

Results for COc1ccc(C2CC(C(F)(F)F)n3nc(C(N)=O)c(Cl)c3N2)cc1OC (stereo unspecified) ?
CYP2C19 inh: 15; Cav32 inh: -0.45; CYP2C9 activ: 0.4; CYP2C19 activ: 0.9; CYP2C9 inhib: 58*; HIV Rev-RRE inh: -1

Results for CC(C)(/C=N/O)/[N+]([O-])=C/C=[N+](\[O-])C(C)(C)/C=N/O ?
CYP2C19 inh: -2; CYP2C9 activ: 1.1; CYP2C19 activ: 1; CYP2C9 inhib: -8; HIV Rev-RRE inh: 6

What do the screens show for `CCOC(=O)c1cnc(-n2nc(C)cc2C)nc1NCc1ccc2c(c1)OCO2`?
CYP2C19 inh: 33; Cav32 inh: -0.9; CYP2C9 activ: 0.4; CYP2C19 activ: 0.7; CYP2C9 inhib: 62*; HIV Rev-RRE inh: 4

How did Cc1nn(C(C)c2nc(-c3ccccc3)no2)c(C)c1[N+](=O)[O-] (stereo unspecified) do in these assays?
CYP2C19 inh: 37; Cav32 inh: -0.99; CYP2C9 activ: 0.6; CYP2C19 activ: 0.6; CYP2C9 inhib: 39; HIV Rev-RRE inh: 11
